Screens deposited in PubChem by several laboratories.
Autophagy HCS: autophagy modulation, high-content screen; calls only at 10 µM (by protocol); MEF GFP-LC3 puncta imaging; test concentration mostly 10 µM; actives 0.98% (n = 190,000);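 active means percentage of spot-positive cells more than 3 SD above its plate mean, without a fluorescence outlier flag or 80% toxicity; inconclusive means no clear call, values can overlap the other calls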;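 further: spot-positive cell cutoff set from DMSO-treated cells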
TNAP inh noacc: blocks human TNAP activity with no phosphate acceptor present. P05186. purified TNAP, CDP-star luminescence, 30 min. actives 0.26% (n = 200,000). inhibition, % at 20 µM. AID 1012;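 active means tissue-nonspecific alkaline phosphatase inhibition above about 50% at 20 µM in the single-dose screen, limit read from the data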;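 further: 0% = DMSO negative control and 100% = EDTA positive control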
TNAP act hiacc: activators of human TNAP at high phosphate acceptor concentration | 200,000 tested, under 10 active | AID 1136 | purified TNAP, CDP-star luminescence, 1 M DEA, 30 min; hits give high values; 0 = EDTA background, 1 = DMSO-only activity | P05186 | activation factor at 20 µM;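 active means activation factor at least 2 at 20 µM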
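Measured by: Luminescent substrate turnover signal | Test system: Human TNAP | Input: TNAP 1/800 final | Dosing: 20 µM single point | Schedule: 30 min, room temperature | Controls: EDTA wells as negative control, DMSO wells as positive control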
Ins promoter up: MIN6 insulin promoter up-regulation; actives 0.3% (n = 190,000); MIN6 insulin promoter-GFP reporter, high-content imaging; hits give high values; z-score at 5 µM; AID 1625;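 active means z-score above 3 at 5 µM with at least 500 cells counted in the well; inconclusive means wells under 500 cells, flagged as cytotoxic or low count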
p47phox inh: inhibitors of human p47phox binding | P14598 | p47phox/p22phox peptide binding, fluorescence polarization, 2 h | inhibition, % at 24.7 µM | actives 0.53% (n = 220,000) | AID 1274;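 active means inhibition above about 30%, limit read from the data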;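 further: 0% = p47phox with labelled peptide and 100% = labelled peptide alone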
Target sequence (P14598 whole entry, looked up): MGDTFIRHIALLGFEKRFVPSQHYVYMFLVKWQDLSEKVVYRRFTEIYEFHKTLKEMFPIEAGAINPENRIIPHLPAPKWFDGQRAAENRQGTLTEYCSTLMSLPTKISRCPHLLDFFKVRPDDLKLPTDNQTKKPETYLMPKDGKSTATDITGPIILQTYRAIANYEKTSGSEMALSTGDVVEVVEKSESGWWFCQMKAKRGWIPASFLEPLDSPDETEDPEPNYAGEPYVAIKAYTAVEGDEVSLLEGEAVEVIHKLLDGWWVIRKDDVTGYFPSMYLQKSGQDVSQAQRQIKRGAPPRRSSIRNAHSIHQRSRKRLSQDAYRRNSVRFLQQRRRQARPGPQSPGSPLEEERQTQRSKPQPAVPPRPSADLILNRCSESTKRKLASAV
TNAP inh hi DEA: inhibitors of human TNAP at high phosphate acceptor concentration; P05186; purified TNAP, CDP-star luminescence, 1 M DEA; inhibition, % at 20 µM; actives 0.03% (n = 200,000); AID 1135;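 active means over 50% inhibition of tissue-nonspecific alkaline phosphatase at 20 µM in the single-dose screen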;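 further: plate controls were DMSO wells for no effect and EDTA-quenched wells as full inhibition for full effect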
* = called active by the depositor; i = inactive; ? = inconclusive; . = no result given; + = active, no number. Rows were chosen to be rich in hits. Some 1.8% of all compounds tested hit in one or more screens of this group.

SMILES	Autophagy HCS	TNAP inh noacc	TNAP act hiacc	Ins promoter up	p47phox inh	TNAP inh hi DEA
COc1ccc(-c2[nH]ncc2CN2CCCN(c3ccccc3)CC2)c(F)c1	i	28	1	0.09	-9	-2
Cc1nonc1C1CCCN1Cc1cn[nH]c1-c1ccc2c(c1)OCO2 (stereo unspecified)	i	14	1.1	-0.14	-13	-5
Cc1ccc(C(=O)O)cc1NC(=O)CCc1ccccc1	+	-8	1	-0.84	-59	1
CCc1cc2c(=O)nc3n(c2s1)Cc1ccccc1/C3=C(/O)c1ccc(F)cc1	i	25	1	.	-20	-1
COc1cccc(-n2c(=O)c3c(C)c(C(=O)N(C)C)sc3n(CC(=O)NCC3CCCO3)c2=O)c1 (stereo unspecified)	i	1	1	0.86	0	0
O=c1cc(CCl)[nH]c2nc3ccccc3n12	.	.	.	-0.26	-7	.
CCOc1ccc(NC(=O)c2nsc(Cl)c2Cl)cc1	+	-5	1	-0.1	0	-3
CC(CCc1ccccc1)NC(=O)CCNC(=O)Cn1ccc2ccccc2c1=O (stereo unspecified)	i	-4	1	-1.5	2	2
O=C(CN1C(=O)c2cccc3cccc(c23)C1=O)NCCN1CCOCC1	i	-20	1.1	0.51	-2	-6
CS(=O)(=O)n1nc(-c2ccc(Cl)cc2)nc1SCc1ccccc1	i	68*	1	.	-7	0
CCCNC(=O)N1CCC(C(=O)c2ccc(F)cc2)CC1	i	-8	1	-0.44	-4	-1
Cc1ccc(S(=O)(=O)NNC2CC(=O)N(c3ccc(Br)cc3)C2=O)cc1 (stereo unspecified)	+	-6	1	-0.18	-2	-3
CCC(=O)Nc1nonc1-c1nc2ccccc2n1Cc1cccc2ccccc12	+	-6	1	.	-64	4
O=C(c1coc2ccccc2c1=O)N1CCN(c2cccc(C(F)(F)F)c2)CC1	i	-7	1	-0.3	2	-4
CSc1ccccc1NC(=O)c1cc(-c2cccnc2)nc2ccc(Br)cc12	i	-1	1	-0.71	31*	-2
Cc1ccc(S(=O)(=O)NCCC(=O)NC2CCCC2)cc1	+	-15	1.1	0.18	-13	-7
N#Cc1ccc(CSc2nnc(Cc3cccs3)n2Cc2ccco2)cc1	+	-7	1	.	-4	-3
Cc1cccc(C)c1NC(=O)COC(=O)c1c2c(nc3ccccc13)/C(=C\c1ccc3c(c1)OCO3)CCC2	+	-10	0.9	-0.51	-52	8
COc1ccccc1CCN=C(N)NS(=O)(=O)c1ccc(C)cc1	+	-8	1	.	-5	-3
Clc1ccc(-n2nnnc2-c2ccccc2)cc1	i	-11	1.1	.	1	-5
CCc1ccc(-c2ccc(SCC(=O)NCC3CCCO3)nn2)cc1 (stereo unspecified)	i	-10	1.1	0.16	-2	-7
CCc1n[nH]c2c1/C(=N\O)CC(C)(C)C2	i	3	1.1	0.5	-1	-7
CCN(CC)S(=O)(=O)c1cccc(C(=O)NCCc2ccccc2)c1	i	.	.	.	.	.
Cc1onc(-c2ccccc2)c1C(=O)Nc1ccon1	i	-12	1.1	0.73	36*	-7
O=C(O)CN1C(=O)NC2NC(=O)NC21 (stereo unspecified)	i	-8	1.1	-0.6	7	-6
SMILES	Autophagy HCS	TNAP inh noacc	TNAP act hiacc	Ins promoter up	p47phox inh	TNAP inh hi DEA
CCSc1nccc(-c2nn(-c3ccc(C)cc3)ccc2=O)n1	+	-11	1.1	-0.29	-15	-7
CCOC(=O)C1=C(C)NC(C)=C(C(=O)OCC)C1C(=O)OCC(=O)N(CC)C1CCS(=O)(=O)C1 (stereo unspecified)	i	-10	1	-0.23	-7	-3
CCN(CC)S(=O)(=O)c1cccc(C(=O)N[C@H](C(=O)O)C(C)C)c1	i	-22	1.1	?	92*	-7
COc1ccc(-c2c(C(F)(F)F)oc3cc(OCC(=O)Nc4ccccc4C(F)(F)F)ccc3c2=O)cc1OC	i	-16	1	-1.7	31*	0
CCOC(=O)c1cc(CC)sc1NC(=O)c1cc([N+](=O)[O-])ccc1N1CCOCC1	+	-15	1	-0.43	0	-5
O=S(=O)(NC(=S)NC1CCCCC1)c1ccccc1	i	1	1	0.3	-19	5
CN1CCN(c2ccc(CNS(=O)(=O)c3ccc(Cl)cc3)cc2)CC1	.	.	.	0.06	-7	.
O=C(NCc1cccnc1)C(=O)NCC(c1ccco1)N1CCN(c2ccccc2F)CC1 (stereo unspecified)	i	-6	1	0.74	-4	4
O=c1c2ccccc2sn1-c1nccs1	i	-26	1.1	0.02	104*	-8
CCN1CCN(c2cc(C)c3cc(NC(=S)N4CCCC(C)C4)ccc3n2)CC1 (stereo unspecified)	i	-2	1	-0.08	-4	-4
COc1cc(NC(=S)N2CCN(C(=O)C3CCCO3)CC2)c(OC)cc1Cl (stereo unspecified)	i	-6	1.1	0.08	-6	-8
CN1CCN(S(=O)(=O)c2ccc(Cc3ccc(S(=O)(=O)N4CCN(C)CC4)cc3)cc2)CC1	+	-14	1.1	-0.74	0	-6
CCC(NC(=O)Nc1nnc(C(F)(F)F)s1)(C(F)(F)F)C(F)(F)F	+	4	1	-0.4	-2	1
O=C(NCC1CCCO1)c1cc2c(s1)CS(=O)(=O)C2 (stereo unspecified)	+	-8	1	0.02	-7	-4
CCCCCCNC(=O)C(C#N)c1nc2ccccc2nc1N1CCOCC1 (stereo unspecified)	i	5	0.9	0.28	2	8
COc1ccccc1C1=NOC(Cn2c(NCCOCCO)nc3c2c(=O)n(C)c(=O)n3C)C1 (stereo unspecified)	.	.	.	0.75	4	.
O=C(OCCOc1ccccc1)c1n[nH]c2ccccc12	.	.	.	-0.21	-15	.
CCC(=O)NC1(C(F)(F)F)C(=O)Nc2c1c(=O)[nH]c(=O)n2CC(C)C (stereo unspecified)	.	.	.	-0.21	-7	.
CCC12CN3CC(CC)(CN(C1)C3c1c(O)ccc3ccccc13)C2=O (stereo unspecified)	+	-8	1	.	-9	-4
CCOc1ccccc1NC(=O)C1CCN(C(=O)c2cccs2)CC1	+	-9	1.1	0.02	-1	-7
Cn1c(CSCc2ccccc2)nnc1SCC(=O)Nc1nccs1	i	-6	1	0.12	-10	-2
COc1ccc(OCC(O)CN2CCCCC2)cc1 (stereo unspecified)	i	-9	1	1.1	-6	-2
CC(=O)C1=C(C)NC(SCC(=O)c2ccc(C)cc2)=C(C#N)C1c1ccco1 (stereo unspecified)	+	1	0.9	0.5	-41	7
Cc1ccc(-c2nc3cccnc3o2)cc1NC(=O)COc1ccc(Cl)cc1C	i	-4	1	-0.17	57*	1
